Data set [1] concerns Human betaherpesvirus 5. The data set can be described thus: Antiviral activity against Human cytomegalovirus Towne infected in human HFL after 10 to 12 days by plaque reduction assay. Format: functional, organism-based. The settings on record: Human betaherpesvirus 5, Towne. In short, it runs like this: (§1)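 Semiconfluent fibroblasts (HCMV Towne in HFL, GPCMV in guinea pig lung fibroblasts, MCMV Smith in NIH 3T3) in 12-well plates inoculated with 50 or 100 PFU, centrifuged 600 × g 30 min, 1–2 h at 37°C; inoculum replaced by twofold compound dilutions in 1% methylcellulose, 4% FBS. Incubation 4–5 d MCMV, 6–7 d GPCMV, 10–12 d HCMV; crystal violet/formalin stain, plaques counted, triplicate; EC50 by linear regression of log concentration vs % plaque reduction.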

Data set [2] is described as follows: Antiviral activity against Murine cytomegalovirus strain Smith infected in mouse NIH 3T3 cells after 4 to 5 days by plaque reduction assay. Format: functional, cell-based. As to conditions: Murid betaherpesvirus 1, NIH3T3. The method in brief: as §1
Background: Plaque reduction counts the foci of infection that form in a cell layer.

Data set [3] deals with Caviid betaherpesvirus 2. As to the kind of experiment: Antiviral activity against Guinea pig cytomegalovirus (strain 22122; ATCC VR-682) infected in guinea pig lung fibroblast after 6 to 7 days by plaque reduction assay. The data set is classed as functional, organism-based. In short, it runs like this:
as §1

The subject of data set [4] is Human betaherpesvirus 5. As to the kind of experiment: Antiviral activity against 0.05 MOI Human cytomegalovirus Towne infected in human hTERT-BJ1 cells assessed as inhibition of viral DNA replication at 20 uM by qPCR. The data set is classed as functional, organism-based. As to conditions: BJ. The method in brief:
(§2)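 hTERT-BJ1 cells infected with HCMV at MOI 0.05 or 3.0, cultured for set durations with DMSO, 20 μM or 5 μM compound; DNA extracted (QIAamp) and HCMV UL83 and human albumin genes quantified by qPCR against plasmid and cellular DNA standards; viral copies divided by albumin copies as copies per cell; triplicate experiments, mean and SD.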

The subject of data set [5] is Human betaherpesvirus 5. As to the kind of experiment: Antiviral activity against Human cytomegalovirus Towne infected in human hTERT-BJ1 cells assessed as inhibition of virus induced infection after 12 hrs post infection by luciferase reporter gene assay. The data set is classed as functional, organism-based. As to conditions: BJ. The method in brief:
(§3)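 hTERT-BJ1 cells (3 × 10^4/well, 96-well) infected next day with 2 × 10^3 PFU HCMV Towne and given 20 μM compound or DMSO over varied windows: added at set times and kept to harvest, removed at set times, or present 24 h from set start times. Luciferase measured at 48 h p.i. in three wells; mean and SD.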

In data set [6] the test system is Human betaherpesvirus 5. The data set can be described thus: Antiviral activity against Human cytomegalovirus Towne infected in human hTERT-BJ1 cells assessed as inhibition of attachment of virus particles to the cell surface at 20 uM after 2 hrs post infection by quantitative PCR. The data set is classed as functional, organism-based. The settings on record: BJ.

Data set [7] deals with Human betaherpesvirus 5. As to the kind of experiment: Antiviral activity against 0.05 MOI Human cytomegalovirus Towne infected in human hTERT-BJ1 cells assessed as decrease in IE1 gene expression at 20 uM after 24 hrs by RT-PCR. Format: functional, organism-based. As to conditions: BJ. In short, it runs like this:
(§4)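 hTERT-BJ1 cells (4 × 10^5 per T12.5 flask) infected with HCMV at MOI 0.05, cultured with DMSO, 15 μM roscovitine or 20 μM test compound for set periods; cells washed with PBS, stored at −80°C, total RNA purified; IE1, IE2 and G6PD transcripts by quantitative RT-PCR, IE1/IE2 given as CT after normalization to G6PD; triplicate experiments, mean and SD.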

Data set [8] deals with Human betaherpesvirus 5. The data set can be described thus: Antiviral activity against Human cytomegalovirus Towne infected in human hTERT-BJ1 cells assessed as decrease in G6PD gene expression at 20 uM after 24 hrs by RT-PCR. Format: functional, organism-based. The settings on record: BJ. In short, it runs like this: as §4
Data set [9] deals with Human betaherpesvirus 5. The data set can be described thus: Antiviral activity against 0.05 MOI Human cytomegalovirus Towne infected in human hTERT-BJ1 cells assessed as decrease in IE2 gene expression at 20 uM after 24 hrs by […]. Format: functional, organism-based. The settings on record: BJ. The method in brief:
as §4

The test system of data set [10] is Human betaherpesvirus 5. As to the kind of experiment: Antiviral activity against Human cytomegalovirus Towne infected in human hTERT-BJ1 cells assessed as inhibition of attachment of virus particles to the cell surface at 1 mg/ml after 2 hrs post infection by quantitative PCR. Format: functional, organism-based. The settings on record: BJ.
The subject of data set [11] is Human betaherpesvirus 5. The data set can be described thus: Antiviral activity against Human cytomegalovirus Towne infected in human hTERT-BJ1 cells assessed as decrease in IE2 mRNA level at 5 uM after 24 hrs by immunofluorescent assay. The data set is classed as functional, organism-based. As to conditions: BJ.
The subject of data set [12] is Human betaherpesvirus 5. The data set can be described thus: Antiviral activity against Human cytomegalovirus Towne infected in human hTERT-BJ1 cells assessed as decrease in G6PD gene expression at 15 uM after 24 hrs by RT-PCR. Format: functional, organism-based. The settings on record: BJ. In short, it runs like this:
as §4

Data set [13] is described as follows: Cytotoxicity against HLF cells. Format: cell-based. As to conditions: human. The method in brief:
(§5)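 Cells at 20–25% confluence in 96-well plates cultured 2–4 days with twofold serial compound dilutions or matching DMSO; supernatant removed, cells rinsed, viability read as ATP luminescence (CellTiter-Glo); triplicate; 50% cytotoxic concentration from log concentration vs RLU plot.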

The test system of data set [14] is Human betaherpesvirus 5. As to the kind of experiment: Antiviral activity against 0.05 MOI Human cytomegalovirus Towne infected in human hTERT-BJ1 cells assessed as inhibition of viral DNA replication at 5 uM by qPCR. The data set is classed as functional, organism-based. As to conditions: BJ. The method in brief:
as §2
(Real-time PCR tracks product formation cycle by cycle.)

Data set [15] relates to Human betaherpesvirus 5. The data set can be described thus: Antiviral activity against 0.05 MOI Human cytomegalovirus Towne infected in human hTERT-BJ1 cells assessed as decrease in IE2 gene expression at 15 uM after 24 hrs by […]. The data set is classed as functional, organism-based. The settings on record: BJ. The method in brief: as §4
Data set [16] has as its system Human betaherpesvirus 5. As to the kind of experiment: Antiviral activity against Human cytomegalovirus AD169 infected in human U4C-48 cells assessed as decrease in viral titer by luciferase reporter gene assay. As to conditions: Human betaherpesvirus 5, AD169, U4C-48. The data set is classed as functional, organism-based.
Data set [17] relates to Human betaherpesvirus 5. As to the kind of experiment: Antiviral activity against Human cytomegalovirus Towne infected in human hTERT-BJ1 cells assessed as decrease in ICP22 mRNA level at 20 uM after 48 hrs by immunofluorescent assay. Format: functional, organism-based. As to conditions: BJ.
The subject of data set [18] is Human betaherpesvirus 5. As to the kind of experiment: Antiviral activity against Human cytomegalovirus RC256 infected in human hTERT-BJ1 cells after 1 hr by Immunostaining and Xgal staining. The settings on record: Human betaherpesvirus 5, RC256, BJ. Format: functional, organism-based. The method in brief: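 hTERT-BJ1 cells infected with HCMV RC256, a β-galactosidase-expressing recombinant Towne strain, in the presence of various compound concentrations; infected cells counted after X-Gal staining to derive EC50.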

The test system of data set [19] is Human betaherpesvirus 5. As to the kind of experiment: Antiviral activity against Human cytomegalovirus Towne infected in human hTERT-BJ1 cells assessed as inhibition of virus induced infection after 48 hrs post infection by luciferase reporter gene assay. The settings on record: BJ. Format: functional, organism-based. The method in brief:
as §3

Data set [20] can be described thus: Selectivity index, ratio of CC50 for human lung fibroblast cells to EC50 for Human cytomegalovirus Towne. The settings on record: read-out: Selectivity Index. Format: toxicity, cell-based.
The test system of data set [21] is Human betaherpesvirus 5. The data set can be described thus: Antiviral activity against human cytomegalovirus Towne infected in human U4C-48 cells assessed as decrease in viral titer by luciferase reporter gene assay. The data set is classed as functional, organism-based. The settings on record: Human betaherpesvirus 5, Towne. In short, it runs like this: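 U4C-48 reporter cells (U373MG carrying TRL4 promoter-luciferase) infected with HCMV laboratory strain or clinical isolates and cultured 2 days with compound dilutions; luciferase read by chemiluminescence, triplicate. EC50 taken as concentration reducing luciferase to the level of cells given half the virus inoculum.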
Background: Reporter assays use an easily measured gene product as a stand-in for the process of interest.

The nature of data set [22]: Cytotoxicity against human hTERT-BJ1 cells. The data set is classed as cell-based, BJ. The method in brief:
as §5

For data set [23], the system named is Human betaherpesvirus 5. The data set can be described thus: Antiviral activity against Human cytomegalovirus Towne infected in human hTERT-BJ1 cells assessed as inhibition of virus induced infection after 6 hrs post infection by luciferase reporter gene assay. As to conditions: BJ. The data set is classed as functional, organism-based. The method in brief:
as §3

Data set [24] has as its system Human betaherpesvirus 5. As to the kind of experiment: Antiviral activity against 0.05 MOI Human cytomegalovirus Towne infected in human hTERT-BJ1 cells assessed as decrease in IE1 gene expression at 15 uM after 24 hrs by RT-PCR. The data set is classed as functional, organism-based. The settings on record: BJ. The method in brief:
as §4

The subject of data set [25] is Human betaherpesvirus 5. The data set can be described thus: Antiviral activity against 3 MOI Human cytomegalovirus Towne infected in human hTERT-BJ1 cells assessed as inhibition of viral DNA replication at 5 uM by qPCR. Format: functional, organism-based. As to conditions: BJ. The method in brief:
as §2

Data set [26] deals with Human betaherpesvirus 5. As to the kind of experiment: Antiviral activity against Human cytomegalovirus Towne infected in human hTERT-BJ1 cells assessed as decrease in IE1 mRNA level at 5 uM after 24 hrs by immunofluorescent assay. The settings on record: BJ.
For data set [27], the system named is Human betaherpesvirus 5. The data set can be described thus: Antiviral activity against 3 MOI Human cytomegalovirus Towne infected in human hTERT-BJ1 cells assessed as inhibition of viral DNA replication at 20 uM by qPCR. The settings on record: BJ. Format: functional, organism-based. The method in brief: as §2
A short description of data set [28]: Selectivity index, ratio of CC50 for human hTERT-BJ1 cells to EC50 for Human cytomegalovirus Towne. Format: toxicity, cell-based, BJ. As to conditions: read-out: Selectivity Index.
Data set [29] has as its system Human betaherpesvirus 5. As to the kind of experiment: Antiviral activity against Human cytomegalovirus Towne infected in human hTERT-BJ1 cells assessed as inhibition of virus induced infection after 24 hrs post infection by luciferase reporter gene assay. The data set is classed as functional, organism-based. The settings on record: BJ. In short, it runs like this:
as §3

The EC50 is the midpoint of the concentration-response curve. The CC50 is the concentration at which the toxic effect on the cells reaches its halfway point. Higher therefore signals better tolerance by the cells.

Calls of active or inactive are those of the source. The calls are words filed in the database; no cut-off is given here. Bounds are passed on as bounds.

As for `Nc1nc2c(ncn2COC(CO)CO)c(=O)[nH]1` [GANCICLOVIR], the 50% effective concentration (EC50) in data set [1] turned out to be 1.4 µM; in data set [2], 5.7 µM; in [3], 25.9 µM.

As to `NC(=O)C1CCN(c2c(Cl)cncc2Cl)CC1`, the inhibition entry in data set [4], in data set [5], in data set [10], in data set [11], in data set [14] and in data set [17] was “Active” throughout. Moreover, the inhibition entry in [23], in data set [25], in data set [26], in data set [27] and in [29] was “Active” each time. Moreover, the EC50 in data set [1] was 2.5 µM; in data set [2], 3 µM; in [16], 5 µM; in data set [18], 3.5 µM; in data set [21], 5 µM; in [3], 6.2 µM. Also, the inhibition entry in data set [6] and in data set [19] was “inactive” each time. Further, the outcome in [7], in data set [9], in [15] and in data set [24] was Active. For the same compound, the outcome in [8] and in [12] was inactive. Further, the half-maximal cytotoxic concentration (CC50) in [13] and in data set [22] was 100 µM throughout. The selectivity ratio in data set [20] and in data set [28] was greater than 10 throughout.

(Values after ChEMBL document CHEMBL1671855, “Establishment of a cell-based assay for screening of compounds inhibiting very early events in the cytomegalovirus replication cycle and characterization of a compound identified using the assay” (Antimicrob Agents Chemother, 2008).)
